{
  "source": "ChEMBL document CHEMBL1153536",
  "about": "“5-lipoxygenase-activating protein inhibitors: development of 3-[3-tert-butylsulfanyl-1-[4-(6-methoxy-pyridin-3-yl)-benzyl]-5-(pyridin-2-ylmethoxy)-1H-indol-2-yl]-2,2-dimethyl-propionic acid (AM103)” (J Med Chem, 2009)",
  "key": {"[1]": {"target": "T1, Arachidonate 5-lipoxygenase-activating protein (Homo sapiens, UniProt P20292)", "T1 sequence (P20292 whole entry)": "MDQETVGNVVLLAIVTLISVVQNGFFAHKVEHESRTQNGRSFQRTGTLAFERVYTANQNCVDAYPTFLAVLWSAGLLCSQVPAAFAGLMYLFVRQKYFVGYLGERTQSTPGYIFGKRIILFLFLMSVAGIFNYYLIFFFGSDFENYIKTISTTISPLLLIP", "assay": "Displacement of [3H]3-[5-(pyrid-2-ylmethoxy)-3-tert-butylthio-1-benzyl-indol-2-yl]-2,2-dimethylpropionic acid from FLAP in human polymorphonuclear cell membrane"}, "[2]": {"assay": "Inhibition of calcium ionophore A-23187-stimulated LTB4 production in human leukocytes by ELISA", "assay_type": "functional, cell-based", "settings": "Leukocyte", "procedure,_shortened": "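Dextran-sedimented, hypotonically lysed human leukocytes at 1.25 × 10^5 cells/mL, preincubated 5 min at 37 °C with compound in DMSO. Stimulated 5 min at 37 °C with A23187 (5 μL of 0.5 mM into 250 μL). Supernatant LTB4 measured by ELISA at 1:4 dilution; IC50 by nonlinear regression of % inhibition vs log concentration.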"}, "Blood": {"test_system": "Blood", "assay": "Inhibition of calcium ionophore A-23187-stimulated LTB4 production in human whole blood by ELISA", "assay_type": "functional, tissue-based", "procedure,_shortened": "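Heparinized human whole blood preincubated 15 min at 37 °C with compound in DMSO. Stimulated 30 min at 37 °C with A23187 (2 μL of 1.5 mM into 150 μL). Plasma LTB4 measured by ELISA at 1:100 dilution; IC50 by nonlinear regression. A single value is one assay averaging two donors.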"}, "[3]": {"target": "Prostaglandin G/H synthase 1 (Homo sapiens, UniProt P23219)", "sequence (P23219 whole entry)": "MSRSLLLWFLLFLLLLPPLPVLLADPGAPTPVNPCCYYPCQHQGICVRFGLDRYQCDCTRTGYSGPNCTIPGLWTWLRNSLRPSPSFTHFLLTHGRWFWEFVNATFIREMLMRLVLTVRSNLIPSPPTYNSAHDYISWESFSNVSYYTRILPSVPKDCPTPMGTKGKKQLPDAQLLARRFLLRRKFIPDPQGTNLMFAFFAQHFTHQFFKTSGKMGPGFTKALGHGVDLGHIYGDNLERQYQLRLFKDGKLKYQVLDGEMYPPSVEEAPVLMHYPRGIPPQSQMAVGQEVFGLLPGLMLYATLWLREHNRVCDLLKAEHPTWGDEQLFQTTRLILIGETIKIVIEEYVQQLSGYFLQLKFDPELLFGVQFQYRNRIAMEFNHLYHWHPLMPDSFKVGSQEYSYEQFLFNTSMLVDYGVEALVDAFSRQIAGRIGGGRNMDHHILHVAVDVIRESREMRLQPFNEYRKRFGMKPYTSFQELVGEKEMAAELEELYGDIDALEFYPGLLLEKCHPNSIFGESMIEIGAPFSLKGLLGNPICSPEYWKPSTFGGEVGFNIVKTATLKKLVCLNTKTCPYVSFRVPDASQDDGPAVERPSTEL", "assay": "Inhibition of COX1 in human whole blood", "assay_type": "tissue-based"}, "Cytochrome P450 3A4 [4]": {"target": "T2, Cytochrome P450 3A4 (Homo sapiens, UniProt P08684)", "T2 sequence (P08684 whole entry)": "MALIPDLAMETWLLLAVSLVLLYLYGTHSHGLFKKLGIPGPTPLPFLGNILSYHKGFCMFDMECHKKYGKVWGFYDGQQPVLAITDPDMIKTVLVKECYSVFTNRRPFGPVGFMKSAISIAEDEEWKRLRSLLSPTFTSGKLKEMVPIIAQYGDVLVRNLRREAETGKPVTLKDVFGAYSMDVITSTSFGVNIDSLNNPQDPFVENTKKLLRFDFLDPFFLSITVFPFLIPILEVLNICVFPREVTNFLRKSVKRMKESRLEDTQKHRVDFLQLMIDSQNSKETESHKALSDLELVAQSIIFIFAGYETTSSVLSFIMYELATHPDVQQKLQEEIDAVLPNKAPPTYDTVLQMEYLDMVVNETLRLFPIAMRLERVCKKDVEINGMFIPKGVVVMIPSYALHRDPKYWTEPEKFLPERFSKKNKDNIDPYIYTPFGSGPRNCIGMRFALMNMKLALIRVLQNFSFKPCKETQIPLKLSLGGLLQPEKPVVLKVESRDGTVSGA", "assay": "Inhibition of CYP3A4", "assay_type": "ADME"}, "Cytochrome P450 2C9": {"target": "Cytochrome P450 2C9 (Homo sapiens, UniProt P11712)", "sequence (P11712 whole entry)": "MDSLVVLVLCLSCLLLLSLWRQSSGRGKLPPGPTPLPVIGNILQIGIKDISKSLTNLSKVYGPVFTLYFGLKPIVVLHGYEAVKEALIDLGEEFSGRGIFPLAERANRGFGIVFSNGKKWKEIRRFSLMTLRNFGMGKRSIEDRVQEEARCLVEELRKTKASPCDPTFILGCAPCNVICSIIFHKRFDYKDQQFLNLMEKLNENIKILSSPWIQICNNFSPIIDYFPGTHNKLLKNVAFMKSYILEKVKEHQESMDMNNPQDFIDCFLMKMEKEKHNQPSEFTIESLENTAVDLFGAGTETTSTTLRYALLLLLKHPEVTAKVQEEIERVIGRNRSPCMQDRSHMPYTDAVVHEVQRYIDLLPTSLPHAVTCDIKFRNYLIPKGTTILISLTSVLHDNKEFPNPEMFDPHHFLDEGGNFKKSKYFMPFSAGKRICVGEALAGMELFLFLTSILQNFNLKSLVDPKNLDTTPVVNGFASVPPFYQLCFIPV", "assay": "Inhibition of CYP2C9", "assay_type": "ADME"}, "Cytochrome P450 2D6": {"target": "Cytochrome P450 2D6 (Homo sapiens, UniProt P10635)", "sequence (P10635 whole entry)": "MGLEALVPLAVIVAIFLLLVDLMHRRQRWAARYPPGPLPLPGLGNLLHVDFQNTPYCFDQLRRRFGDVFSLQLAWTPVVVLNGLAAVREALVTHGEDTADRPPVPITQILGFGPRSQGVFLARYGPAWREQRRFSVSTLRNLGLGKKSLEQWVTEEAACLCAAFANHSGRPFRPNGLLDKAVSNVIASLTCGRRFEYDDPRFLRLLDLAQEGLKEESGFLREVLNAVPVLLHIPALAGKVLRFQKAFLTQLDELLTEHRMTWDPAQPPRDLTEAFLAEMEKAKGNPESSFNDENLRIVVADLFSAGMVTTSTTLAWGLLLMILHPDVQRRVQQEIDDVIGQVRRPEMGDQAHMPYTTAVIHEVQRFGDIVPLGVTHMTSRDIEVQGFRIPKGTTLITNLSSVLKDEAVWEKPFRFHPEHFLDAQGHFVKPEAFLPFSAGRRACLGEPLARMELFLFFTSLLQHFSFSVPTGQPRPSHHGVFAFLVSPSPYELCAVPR", "assay": "Inhibition of CYP2D6", "assay_type": "ADME"}, "Cytochrome P450 3A4 [5]": {"target": "T2, Cytochrome P450 3A4", "assay": "Inhibition of CYP3A4 assessed as inhibition rate"}, "[6]": {"assay": "Bioavailability in Sprague-Dawley rat at 2 mg/kg, iv and 10 mg/kg, po", "assay_type": "ADME, organism-based", "settings": "Sprague-Dawley, in vivo", "procedure,_shortened": "(§1)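 Male rats fasted overnight, 2 or 3 per route. Dosing was 2 mg/kg i.v. as a jugular bolus in PEG400/ethanol/water (40/10/50) and 10 mg/kg p.o. by gavage in 0.5% methylcellulose. Jugular cannula blood was sampled up to 24 h (8-9 samples). Plasma was acetonitrile-precipitated with buspirone internal standard and quantified by LC-MS/MS, positive ESI MRM, calibration […], LLOQ 1-5 ng/mL.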"}, "[7]": {"assay": "Cmax in Sprague-Dawley rat after 10 mg/kg oral dose", "assay_type": "ADME, organism-based", "design": "dose 10 mg/kg, route oral", "settings": "in vivo", "procedure,_shortened": "as §1"}, "[8]": {"assay": "AUC in Sprague-Dawley rat at 10 mg/kg, po", "assay_type": "ADME, organism-based", "design": "dose 10 mg/kg, route oral", "settings": "plasma", "procedure,_shortened": "as §1"}, "[9]": {"assay": "Clearance in Sprague-Dawley rat at 2 mg/kg, iv and 10 mg/kg, po", "assay_type": "ADME, organism-based", "settings": "in vivo", "procedure,_shortened": "as §1"}, "[10]": {"assay": "Volume of distribution at steady state in Sprague-Dawley rat at 2 mg/kg, iv and 10 mg/kg, po", "assay_type": "ADME, organism-based", "settings": "in vivo, read-out: Vdss", "procedure,_shortened": "as §1"}, "[11]": {"assay": "Half life in Sprague-Dawley rat at 2 mg/kg, iv after 6 to 24 hrs", "assay_type": "ADME, organism-based", "design": "dose 2 mg/kg, route intravenous", "settings": "in vivo", "procedure,_shortened": "as §1"}},
  "data": [
    {"smiles": "CC(C)(Cc1c(CC2CCC2)c2cc(OCc3ccccn3)ccc2n1Cc1ccc(-c2nccs2)cc1)C(=O)O", "values": [
      {"measurement": "IC50", "setting": "[1]", "value": 6.6, "unit": "nM"},
      {"measurement": "IC50", "setting": "[2]", "value": 1.1, "unit": "nM"},
      {"measurement": "IC50", "setting": "Blood", "value": 391, "unit": "nM"}
    ]},
    {"smiles": "COc1ccc(-c2cccc(Cn3c(CC(C)(C)C(=O)O)c(SC(C)(C)C)c4cc(OCc5ccccn5)ccc43)c2)cn1", "values": [
      {"measurement": "IC50", "setting": "[1]", "value": 5.5, "unit": "nM"},
      {"measurement": "IC50", "setting": "[2]", "value": 1.2, "unit": "nM"},
      {"measurement": "IC50", "setting": "Blood", "value": 934, "unit": "nM"},
      {"measurement": "IC50", "setting": "[3]", "value": 420, "unit": "nM"}
    ]},
    {"smiles": "CC(C)(C)Sc1c(CC(C)(C)C(=O)O)n(Cc2ccc(Cl)cc2)c2ccc(OCc3ccccn3)cc12", "values": [
      {"measurement": "IC50", "setting": "[1]", "value": 1.7, "unit": "nM"},
      {"measurement": "IC50", "setting": "[2]", "value": 0.8, "unit": "nM"},
      {"measurement": "IC50", "setting": "Blood", "value": 512, "unit": "nM"},
      {"measurement": "IC50", "setting": "Cytochrome P450 3A4 [4]", "value": 11500, "unit": "nM"},
      {"measurement": "IC50", "setting": "Cytochrome P450 2C9", "value": 1000, "unit": "nM"},
      {"measurement": "IC50", "setting": "Cytochrome P450 2D6", "value": "> 30000", "unit": "nM"}
    ]},
    {"smiles": "CC(C)(C)Sc1c(CC(C)(C)C(=O)O)n(Cc2ccc(-c3cnccn3)cc2)c2ccc(OCc3ccccn3)cc12", "values": [
      {"measurement": "IC50", "setting": "[1]", "value": 28, "unit": "nM"},
      {"measurement": "IC50", "setting": "[2]", "value": 12, "unit": "nM"},
      {"measurement": "IC50", "setting": "Blood", "value": 1650, "unit": "nM"}
    ]},
    {"smiles": "CC(C)(C)CCc1c(CC(C)(C)C(=O)O)n(Cc2ccc(-c3nccs3)cc2)c2ccc(OCc3ccccn3)cc12", "values": [
      {"measurement": "IC50", "setting": "[1]", "value": 229, "unit": "nM"},
      {"measurement": "IC50", "setting": "[2]", "value": 5.3, "unit": "nM"},
      {"measurement": "IC50", "setting": "Blood", "value": 4860, "unit": "nM"}
    ]},
    {"smiles": "CC(C)(C)Sc1c(CC(C)(C)C(=O)O)n(Cc2ccc(Cl)cc2)c2ccc(OCc3ccc4ccccc4n3)cc12", "note": "[QUIFLAPON]", "values": [
      {"measurement": "TDI", "setting": "Cytochrome P450 3A4 [5]", "value": 0.009, "unit": "min⁻¹"},
      {"measurement": "IC50", "setting": "[2]", "value": 0.5, "unit": "nM"},
      {"measurement": "IC50", "setting": "Blood", "value": 540, "unit": "nM"},
      {"measurement": "IC50", "setting": "Cytochrome P450 2C9", "value": 500, "unit": "nM"},
      {"measurement": "IC50", "setting": "Cytochrome P450 2D6", "value": 11000, "unit": "nM"}
    ]},
    {"smiles": "CC(C)(Cc1cc2cc(OCc3ccccn3)ccc2n1Cc1ccc(-c2nccs2)cc1)C(=O)O", "values": [
      {"measurement": "IC50", "setting": "[1]", "value": 299, "unit": "nM"},
      {"measurement": "IC50", "setting": "[2]", "value": 19, "unit": "nM"},
      {"measurement": "IC50", "setting": "Blood", "value": 5520, "unit": "nM"}
    ]},
    {"smiles": "CC(C)(C)Sc1c(CC(C)(C)C(=O)O)n(Cc2ccc(-c3cccnc3)cc2)c2ccc(OCc3ccccn3)cc12", "values": [
      {"measurement": "IC50", "setting": "[1]", "value": 9, "unit": "nM"},
      {"measurement": "IC50", "setting": "[2]", "value": 3.4, "unit": "nM"},
      {"measurement": "IC50", "setting": "Blood", "value": 370, "unit": "nM"},
      {"measurement": "IC50", "setting": "Cytochrome P450 3A4 [4]", "value": 4700, "unit": "nM"},
      {"measurement": "IC50", "setting": "Cytochrome P450 2C9", "value": 15500, "unit": "nM"},
      {"measurement": "IC50", "setting": "Cytochrome P450 2D6", "value": 2600, "unit": "nM"},
      {"measurement": "bioavailability", "setting": "[6]", "value": 8, "unit": "%"},
      {"measurement": "Cmax", "setting": "[7]", "value": 920, "unit": "ng/mL"},
      {"measurement": "AUC", "setting": "[8]", "value": 1880, "unit": "ng·h/mL"},
      {"measurement": "clearance", "setting": "[9]", "value": 7, "unit": "mL/min/kg"},
      {"measurement": "Vd", "setting": "[10]", "value": 0.38, "unit": "L/kg"},
      {"measurement": "half-life", "setting": "[11]", "value": 7.6, "unit": "h"}
    ]},
    {"smiles": "Cc1cnc(-c2ccc(Cn3c(CC(C)(C)C(=O)O)c(SC(C)(C)C)c4cc(OCc5ccccn5)ccc43)cc2)s1", "values": [
      {"measurement": "TDI", "setting": "Cytochrome P450 3A4 [5]", "value": 0.014, "unit": "min⁻¹"},
      {"measurement": "IC50", "setting": "[1]", "value": 4.8, "unit": "nM"}
    ]},
    {"smiles": "Cc1csc(-c2ccc(Cn3c(CC(C)(C)C(=O)O)c(SC(C)(C)C)c4cc(OCc5ccccn5)ccc43)cc2)n1", "values": [
      {"measurement": "TDI", "setting": "Cytochrome P450 3A4 [5]", "value": 0.006, "unit": "min⁻¹"},
      {"measurement": "IC50", "setting": "[1]", "value": 7.3, "unit": "nM"}
    ]},
    {"smiles": "COc1ccc(-c2ccc(Cn3c(CC(C)(C)C(=O)O)c([S+]([O-])C(C)(C)C)c4cc(OCc5ccccn5)ccc43)cc2)cn1", "note": "(stereo not drawn)", "values": [
      {"measurement": "IC50", "setting": "[1]", "value": 793, "unit": "nM"},
      {"measurement": "IC50", "setting": "[2]", "value": 2000, "unit": "nM"}
    ]},
    {"smiles": "COc1ccc(-c2ccc(Cn3c(CC(C)(C)C(=O)O)c(S(=O)(=O)C(C)(C)C)c4cc(OCc5ccccn5)ccc43)cc2)cn1", "values": [
      {"measurement": "IC50", "setting": "[1]", "value": 205, "unit": "nM"},
      {"measurement": "IC50", "setting": "[2]", "value": 59, "unit": "nM"},
      {"measurement": "IC50", "setting": "Blood", "value": 3420, "unit": "nM"}
    ]}
  ]
}
